In ChEMBL document CHEMBL3826935, “Synthesis and Pharmacology of (Pyridin-2-yl)methanol Derivatives as Novel and Selective Transient Receptor Potential Vanilloid 3 Antagonists” (J Med Chem, 2016):
pEC50, pIC50: −log10 of the molar value.

What was measured:
[1] = test system: Liver microsome; assay: Unbound intrinsic clearance in human liver microsomes after 5 hrs by LC-MS/MS analysis; assay type: ADME
Method in brief: (§1)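 Microsomal stability run in an automated high-throughput plate format. Intrinsic clearance corrected for nonspecific microsomal binding using measured unbound fraction (fu,mic), reported as unbound Clint in L/h/kg.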

[2] = test system: Liver microsome; assay: Unbound intrinsic clearance in rat liver microsomes after 5 hrs by LC-MS/MS analysis; assay type: ADME; method in brief: as §1
[3] = molecular target: T1, Nuclear receptor subfamily 1 group I member 2 (Homo sapiens, UniProt O75469); assay: Activation of human PXR; assay type: ADME; settings: for Activity: human
T1 sequence (O75469 whole entry): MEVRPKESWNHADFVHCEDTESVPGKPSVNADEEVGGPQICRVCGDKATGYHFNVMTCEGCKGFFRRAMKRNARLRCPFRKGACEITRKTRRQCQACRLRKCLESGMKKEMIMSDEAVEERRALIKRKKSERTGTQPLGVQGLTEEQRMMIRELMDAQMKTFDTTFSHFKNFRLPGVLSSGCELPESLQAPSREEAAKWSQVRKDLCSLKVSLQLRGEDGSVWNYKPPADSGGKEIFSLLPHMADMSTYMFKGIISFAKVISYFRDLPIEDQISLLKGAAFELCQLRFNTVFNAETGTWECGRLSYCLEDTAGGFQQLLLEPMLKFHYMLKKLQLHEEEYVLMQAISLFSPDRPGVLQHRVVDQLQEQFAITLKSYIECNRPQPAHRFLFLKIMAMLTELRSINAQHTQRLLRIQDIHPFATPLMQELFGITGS

[4] = organism: Rattus norvegicus; assay: Cardiotoxicity in rat assessed as increase in cardiac contractility at plasma concentration of 4.7 ug/ml; assay type: toxicity, organism-based
[5] = organism: Rattus norvegicus; assay: Cardiotoxicity in rat assessed as increase in mean arterial pressure; assay type: toxicity, organism-based, Artery; settings: in vivo
[6] = molecular target: T2, Transient receptor potential cation channel subfamily V member 3 (Homo sapiens) (UniProt Q8NET8); assay: (§2) Antagonist activity at human TRPV3 expressed in recombinant HEK293 cells assessed as inhibition of 2-APB induced calcium flux by FLIPR analysis; assay type: cell-based
T2 sequence (whole entry): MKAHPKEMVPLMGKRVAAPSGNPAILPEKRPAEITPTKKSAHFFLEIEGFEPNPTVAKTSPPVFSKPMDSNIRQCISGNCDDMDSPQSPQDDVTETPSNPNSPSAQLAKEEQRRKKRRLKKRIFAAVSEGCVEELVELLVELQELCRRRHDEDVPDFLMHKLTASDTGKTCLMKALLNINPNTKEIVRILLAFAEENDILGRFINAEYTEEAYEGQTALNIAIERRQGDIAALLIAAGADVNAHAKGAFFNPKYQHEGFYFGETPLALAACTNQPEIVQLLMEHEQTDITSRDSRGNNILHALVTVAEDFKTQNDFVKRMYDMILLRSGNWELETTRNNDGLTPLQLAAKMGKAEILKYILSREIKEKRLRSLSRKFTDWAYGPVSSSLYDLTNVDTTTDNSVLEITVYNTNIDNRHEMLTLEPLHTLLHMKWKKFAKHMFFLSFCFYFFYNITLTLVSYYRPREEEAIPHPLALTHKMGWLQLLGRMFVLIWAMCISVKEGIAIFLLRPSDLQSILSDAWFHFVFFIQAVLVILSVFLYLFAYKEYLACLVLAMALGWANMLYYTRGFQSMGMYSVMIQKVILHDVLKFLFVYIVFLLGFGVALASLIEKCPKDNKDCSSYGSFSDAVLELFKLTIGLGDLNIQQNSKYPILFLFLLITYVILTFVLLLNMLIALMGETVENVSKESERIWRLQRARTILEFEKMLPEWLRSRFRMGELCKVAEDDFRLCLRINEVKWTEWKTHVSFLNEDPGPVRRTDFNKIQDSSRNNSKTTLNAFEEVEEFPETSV
Method in brief: (§3)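 HEK293 cells stably expressing human TRPV3 (I25V variant), plated the day before in DMEM + 10% FBS at 37 °C, 5% CO2. Calcium 4 dye loaded in Ca/Mg-free HEPES D-PBS pH 7.4 for 1–2 h at room temperature. Compound dilutions added with 3 min baseline, then 2-APB at 60 µM final; Ca2+ flux read 3 min on FLIPR. Kb from at least duplicates, averaged across independent runs.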

[7] = test system: Plasma; assay: Plasma concentration in rat; assay type: ADME, cell-free
[8] = test system: Rattus norvegicus; assay: Unbound AUC(0 to 8 hrs) in rat at 1 mg/kg, po; assay type: ADME, organism-based; settings: in vivo
Method in brief: (§4)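 Rat pharmacokinetics: iv dose 1 mg/kg; po dose 1 or 2 mg/kg depending on compound. AUC taken over 0–8 h. Unbound parameters calculated using plasma free fraction.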

[9] = Volume of distribution at steady state in rat at 1 mg/kg, iv or 1 mg/kg, po; assay type: ADME, organism-based; settings: in vivo, read-out: Vdss; method in brief: as §4
[10] = Half life in rat at 1 mg/kg, iv; assay type: ADME, organism-based; settings: in vivo; method in brief: as §4
[11] = […] plasma clearance in rat at 1 mg/kg, iv; assay type: ADME, organism-based; settings: read-out: CL free (converted); method in brief: as §4
[12] = Cmax in rat at 1 mg/kg, iv or 1 mg/kg, po; assay type: ADME, organism-based; settings: in vivo; method in brief: as §4
[13] = Total plasma clearance in rat at 1 mg/kg, iv; assay type: ADME, organism-based; method in brief: as §4
[14] = molecular target: T2, Transient receptor potential cation channel subfamily V member 3 (Homo sapiens); assay: Antagonist activity at human TRPV3 expressed in recombinant HEK293 cells assessed as free plasma level adjusted concentration for inhibition of 2-APB induced calcium flux by FLIPR analysis; assay type: cell-based
Method in brief: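 FLIPR Kb from the 2-APB (60 µM final) Ca2+ flux assay in human TRPV3 HEK293 cells, converted to an unbound value using the measured free fraction in plasma.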

[15] = Fraction unbound in human plasma; assay type: ADME, cell-free
[16] = AUC(0 to 8 hrs) in rat at 1 mg/kg, po; assay type: ADME, organism-based; set-up: time < 6 hr, dose 1 mg/kg, route oral; settings: in vivo; method in brief: as §4
[17] = Oral bioavailability in rat at 1 mg/kg; assay type: ADME, organism-based; settings: in vivo; method in brief: as §4
[18] = test system: Liver microsome; assay: Drug metabolism in rat liver microsomes assessed as alcohol group oxidation after 1 hr by HPLC analysis; assay type: ADME
Method in brief: (§5)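 Compound incubated in rat liver microsomes for 1 h at 37 °C. Metabolite distribution analysed by HPLC; metabolite structures assigned by 1H NMR.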

[19] = test system: Liver microsome; assay: Drug metabolism in rat liver microsomes assessed as cyclobutane ring oxidation after 1 hr by HPLC analysis; assay type: ADME; method in brief: as §5
[20] = test system: Liver microsome; assay: Drug metabolism in rat liver microsomes assessed as aromatic ring oxidation after 1 hr by HPLC analysis; assay type: ADME; method in brief: as §5
[21] = molecular target: T3, Transient receptor potential cation channel subfamily V member 3 (Homo sapiens, UniProt Q8NET8); assay: as §2; assay type: cell-based; method in brief: as §3
T3 sequence (Q8NET8 whole entry): T2 sequence (whole entry)

Row | SMILES | CL free [1] [mL/min/kg] | CL free [2] [mL/min/kg] | Activity [4] | Activity [5] | Kb [6] [nM] | Activity [3] | also measured
1 | O[C@H](c1ccccn1)C1(c2ccc(OC(F)(F)F)cc2)CC(F)(F)C1 | 183 | 200 | 29% | 16% | 40 | – | pEC50 [3]: 5.24; Cp [7]: 4700 ng/mL
2 | C[C@]1(c2ccc(OC(F)(F)F)cc2)C[C@](O)(c2ccccn2)CO1 (single isomer, unassigned) | 120 | 167 | – | – | 420 | – | fAUC [8]: 30 ng·h/mL; Vd [9]: 3.2 L/kg; half-life [10]: 3.8 h; clearance [11]: 293 mL/min/kg; Cmax [12]: 130 ng/mL; clearance [13]: 10 mL/min/kg; Kb [14]: 12000 nM; fraction unbound [15]: 0.06; AUC(0-t) at 6 h [16]: 930 ng·h/mL; bioavailability [17]: 56%
3 | C[C@]1(O)C[C@](c2cc(C(F)(F)F)ccn2)([C@@H](O)c2ccccn2)C1 | 33 | 100 | Non-toxic | Non-toxic | > 9100 | Not Active | –
4 | O[C@H](c1ccccn1)[C@]1(c2cccc(OC(F)(F)F)c2)C[C@@H](O)C1 | 120 | 217 | Non-toxic | Non-toxic | 80 | Not Active | –
5 | C[C@]1(O)C[C@](c2ccc(C(F)(F)F)cc2)([C@H](O)c2ccccn2)C1 | 33 | 100 | Non-toxic | Non-toxic | 4790 | Not Active | –
6 | C[C@]1(O)C[C@@](c2ccnc(C(F)(F)F)c2)([C@H](O)c2ccccn2)C1 | 67 | 50 | Non-toxic | Non-toxic | 4270 | Not Active | –
7 | C[C@]1(O)C[C@](c2ccnc(C(F)(F)F)c2)([C@H](O)c2ccccn2)C1 | 67 | 83 | Non-toxic | Non-toxic | 500 | Not Active | –
8 | C[C@]1(O)C[C@@](c2ccc(C(F)(F)F)cc2)([C@H](O)c2ccccn2)C1 | 50 | 150 | Non-toxic | Non-toxic | 840 | Not Active | –
9 | C[C@]1(O)C[C@](c2ccc(OC(F)(F)F)cc2)([C@H](O)c2ccccn2)C1 | 50 | 100 | Non-toxic | Non-toxic | 1510 | Not Active | –
10 | O[C@H](c1ccccn1)[C@]1(c2ccnc(C(F)(F)F)c2)C[C@@H](O)C1 | 83 | 200 | Non-toxic | Non-toxic | 530 | Not Active | –
11 | O[C@H](c1ccccn1)[C@]1(c2ccnc(C(F)(F)F)c2)C[C@H](O)C1 | 33 | 50 | Non-toxic | Non-toxic | 60 | Not Active | –
12 | O[C@H](c1ccccn1)C1(c2ccc(Cl)c(Cl)c2)CCC1 | 683 | 2520 | – | – | 80 | – | Drug metabolism [18]: metabolite_detected; Drug metabolism [19]: metabolite_detected; Drug metabolism [20]: metabolite_detected; pIC50 [21]: 6.80; fraction unbound [15]: 0.007
13 | O[C@H](c1ccccn1)[C@]1(c2cc(C(F)(F)F)ccn2)C[C@@H](O)C1 | 33 | 50 | Non-toxic | Non-toxic | 320 | Not Active | –
14 | C[C@]1(O)C[C@@](c2cccc(C(F)(F)F)c2)([C@H](O)c2ccccn2)C1 | 150 | 317 | Non-toxic | Non-toxic | 300 | Not Active | –
